# Assay results: ChEMBL document CHEMBL4680254, “Design, synthesis and discovery of 2(1H)-quinolone derivatives for the treatment of pulmonary fibrosis through inhibition of TGF-β/smad dependent and independent pathway” (Eur J Med Chem, 2020)
# Active and inactive are the calls of the source. No cut-off for these calls is given here.
# Assays:
# [1] = Effect on total […] expression in TGFbeta-stimulated rat NRK-49F at 20 to 40 uM preincubated for 1 to 2 hrs followed by TGF-beta stimulation and measured after 1 hr by Western blot analysis; conditions: dose lower 20 µM, time lower 2 hrs, dose upper 40 µM, time upper 3 hrs
# Method in brief: (§1)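 NRK-49F cells were pretreated with or without compound (20 and 40 µM) for 1 or 2 h, then stimulated with TGF-β 5 ng/mL for 1 h. Lysates were made in RIPA with PMSF and protease inhibitors, and 30–40 µg protein was run on 10–12% SDS-PAGE and moved to PVDF. Blots were probed for phospho- and total Smad2, Smad3, p38 and ERK1/2, with GAPDH as loading control and ECL detection.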
# [2] = tested on: NRK-49F; experiment: Inhibition of TGF-beta-induced alpha-SMA protein expression in rat NRK-49F cells at 20 to 40 uM incubated for 24 hrs by Western blotting analysis; format: functional, cell-based; conditions: dose 20-40 µM
# [3] = tested on: Mus musculus; experiment: Anti-fibrotic activity in C57BL/6 mouse model of bleomycin-induced lung fibrosis assessed as survival rate at 50 to 100 mg/kg, po administered for 30 days starting from day 1 post bleomycin treatment; format: functional, organism-based; conditions: dose 50-100 mg/kg, time 30.0 day
# Method in brief: (§2)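 Survival was followed in male C57BL/6 mice (8 weeks, n=10 per group) after one intratracheal bleomycin dose of 3 U/kg in 0.075 mL saline. Oral dosing was daily, days 1–30 (prevention) or days 8–21 (treatment), with survival curves plotted.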
# [4] = tested on: L929; experiment: Antimigratory activity in mouse L929 cells assessed as inhibition of TGF-beta-induced cell migration at 10 uM incubated for 24 hrs by wound healing assay; format: functional, cell-based
# Method in brief: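 Mouse L929 fibroblasts (MEM, 10% FBS, 37 °C, 5% CO₂) were grown to confluence and scratched with a pipette tip to a 100 µm wound. They were then kept in serum-free medium with or without TGF-β 5 ng/ml and compound 10 µM for 24 h. Wounds were imaged by light microscopy at 0, 12 and 24 h.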
# [5] = tested on: Mus musculus; experiment: Anti-fibrotic activity in C57BL/6 mouse model of bleomycin-induced lung fibrosis assessed as reduction in collagen deposition by measuring hydroxyproline content in lung at 100 mg/kg, po administered for […] starting from day 8 post bleomycin treatment; format: functional, organism-based; conditions: time 14.0 day
# Method in brief: (§3)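 In the bleomycin mouse model (male C57BL/6, 8 weeks, 3 U/kg intratracheal in saline, n=10 per group), daily oral dosing ran days 1–30 or days 8–21. Right lungs were dried, acid hydrolysed, filtered and brought to pH 6.5–8.0. Hydroxyproline was read by chloramine-T spectrophotometry with a kit.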
# [6] = Effect on total Smad2 expression in TGFbeta-stimulated rat NRK-49F at 20 to 40 uM preincubated for 1 to 2 hrs followed by TGF-beta stimulation and measured after 1 hr by Western blot analysis; conditions: dose lower 20 µM, time lower 2 hrs, dose upper 40 µM, time upper 3 hrs; method in brief: as §1
# [7] = Half life in Sprague-Dawley rat at 5 mg/kg, po; format: ADME, organism-based; conditions: in vivo
# Method in brief: (§4)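 Rats were given a single 5 mg/kg dose intravenously or orally, and plasma concentration–time curves were followed. t1/2, tmax, AUC0-t and oral bioavailability (n = 5) were derived from these curves.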
# [8] = Oral bioavailability in Sprague-Dawley rat at 5 mg/kg; format: ADME, organism-based; conditions: in vivo; method in brief: as §4
# [9] = tested on: Mus musculus; experiment: Anti-fibrotic activity in C57BL/6 mouse model of bleomycin-induced lung fibrosis assessed as reduction in collagen deposition by measuring hydroxyproline content in lung at 50 to 100 mg/kg, po administered for 30 days starting from day 1 post bleomycin treatment; format: functional, organism-based; conditions: dose 50-100 mg/kg, time 30.0 day; method in brief: as §3
# [10] = Effect on total p38 expression in TGFbeta-stimulated rat NRK-49F at 20 to 40 uM preincubated for 1 to 2 hrs followed by TGF-beta stimulation and measured after 1 hr by Western blot analysis; format: tissue-based; conditions: dose lower 20 µM, time lower 2 hrs, dose upper 40 µM, time upper 3 hrs; method in brief: as §1
# [11] = Half life in Sprague-Dawley rat at 5 mg/kg, iv; format: ADME, organism-based; conditions: in vivo; method in brief: as §4
# [12] = Effect on total Smad3 expression in TGFbeta-stimulated rat NRK-49F at 20 to 40 uM preincubated for 1 to 2 hrs followed by TGF-beta stimulation and measured after 1 hr by Western blot analysis; conditions: dose lower 20 µM, time lower 2 hrs, dose upper 40 µM, time upper 3 hrs; method in brief: as §1
# [13] = tested on: Mus musculus; experiment: Anti-fibrotic activity in C57BL/6 mouse model of bleomycin-induced lung fibrosis assessed as survival rate at 50 mg/kg, po administered for […] starting from day 8 post bleomycin treatment; format: functional, organism-based; conditions: time 14.0 day; method in brief: as §2
# [14] = tested on: NRK-49F; experiment: Inhibition of TGF-beta-induced collagen accumulation in rat NRK-49F cells at 10 uM incubated for 2 days by PSR staining based microscopic analysis relative to control; format: functional; conditions: 48 h, time 2 day
# Method in brief: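 NRK-49F cells were grown 3 days in DMEM with 5% FBS, then 2 days in DMEM with 1% ITS. Next came 2 days with TGF-β 5 ng/ml plus or minus compound 10 µM. Cells were fixed in 4% paraformaldehyde and stained 4 h with 0.1% Picrosirius Red, then rinsed with acetic acid. Dye was eluted with 0.1 M NaOH and OD read at 540 nm. Inhibition = […] ×100%, in triplicate.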
# [15] = molecular target: Mothers against decapentaplegic homolog 2 (Rattus norvegicus) (UniProt O70436); experiment: Inhibition of TGF-beta induced SMAD2 phosphorylation in rat NRK-49F cells at 20 to 40 uM pretreated with compound for 1 to 2 hrs followed by TGF-beta stimulation for 1 hr by Western blot analysis; format: cell-based; conditions: dose 20-40 µM, time 2-3 hrs; method in brief: as §1
# [16] = Cytotoxicity against rat NRK-49F cells assessed as cell survival rate at 10 uM incubated for 72 hrs by MTT assay; format: cell-based; conditions: read-out: Activity
# Method in brief: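 NRK-49F cells were seeded at 0.5×10^5 cells/ml, cultured overnight, then exposed to compound 10 µM for 72 h. MTT was added and incubated 4 h, formazan dissolved in DMSO and absorbance read. Survival = (treated − zero)/(blank − zero) A ×100%, done in triplicate.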
# [17] = AUC (0 to t) in Sprague-Dawley rat at 5 mg/kg, iv; format: ADME, organism-based; parameters: dose 5 mg/kg; conditions: in vivo
# Method in brief: (§5)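 Rats received a single 5 mg/kg dose, either intravenously or orally. AUC0-t was derived from plasma concentration–time curves after that one dose. n = 5 per the reported oral data.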
# [18] = Tmax in Sprague-Dawley rat at 5 mg/kg, po; format: ADME, organism-based; conditions: in vivo; method in brief: as §4
# [19] = AUC (0 to t) in Sprague-Dawley rat at 5 mg/kg, po; format: ADME, organism-based; parameters: dose 5 mg/kg; conditions: in vivo; method in brief: as §5
# [20] = Tmax in Sprague-Dawley rat at 5 mg/kg, iv; format: ADME, organism-based; conditions: in vivo; method in brief: as §4
# [21] = molecular target: Mitogen-activated protein kinase 1 and 3 (ERK2 and ERK1) (Rattus norvegicus) (UniProt P63086+P21708); experiment: Inhibition of TGF-beta induced ERK1/2 phosphorylation in rat NRK-49F cells at 20 to 40 uM pretreated with compound for 1 to 2 hrs followed by TGF-beta stimulation for 1 hr by Western blot analysis; format: cell-based; conditions: dose 20-40 µM, time 2-3 hrs; method in brief: as §1
# [22] = tested on: Mus musculus; experiment: Anti-fibrotic activity in C57BL/6 mouse model of bleomycin-induced lung fibrosis assessed as protection of alveolar tissue structure at 50 to 100 mg/kg, po administered for 30 days starting from day 1 post bleomycin treatment by hematoxylin and eosin staining based microscopic analysis; format: functional, organism-based; conditions: dose 50-100 mg/kg, time 30.0 day
# Method in brief: (§6)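 Male C57BL/6 mice, 8 weeks old, n=10 per group; lung fibrosis from one intratracheal instillation of bleomycin 3 U/kg in 0.075 mL saline, saline-only controls. Daily oral dosing days 1–30 (prevention) or days 8–21 (treatment). Left lungs fixed in 10% formalin 24 h, paraffin-embedded, 5 µm sections stained with H&E (also Masson's trichrome) and examined by microscopy.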
# [23] = tested on: NRK-49F; experiment: Inhibition of TGF-beta-induced collagen-1 protein expression in rat NRK-49F cells at 20 to 40 uM incubated for 24 hrs by Western blotting analysis; format: functional, cell-based; conditions: dose 20-40 µM
# [24] = molecular target: Mothers against decapentaplegic homolog 3 (Rattus norvegicus) (UniProt P84025); experiment: Inhibition of TGF-beta induced SMAD3 phosphorylation in rat NRK-49F cells at 20 to 40 uM pretreated with compound for 1 to 2 hrs followed by TGF-beta stimulation for 1 hr by Western blot analysis; format: cell-based; conditions: dose 20-40 µM, time 2-3 hrs; method in brief: as §1
# [25] = tested on: NRK-49F; experiment: Inhibition of TGF-beta induced p38 phosphorylation in rat NRK-49F cells at 20 to 40 uM pretreated with compound for 1 to 2 hrs followed by TGF-beta stimulation for 1 hr by Western blot analysis; format: cell-based; conditions: dose 20-40 µM, time 2-3 hrs; method in brief: as §1
# [26] = tested on: Mus musculus; experiment: Anti-fibrotic activity in C57BL/6 mouse model of bleomycin-induced lung fibrosis assessed as reduction in inflammatory cell infiltration at 50 to 100 mg/kg, po administered for 30 days starting from day 1 post bleomycin treatment by hematoxylin and eosin staining based microscopic analysis; format: functional, organism-based; conditions: dose 50-100 mg/kg, time 30.0 day; method in brief: as §6
# [27] = tested on: Mus musculus; experiment: Anti-fibrotic activity in C57BL/6 mouse model of bleomycin-induced lung fibrosis assessed as suppression of smad3 phosphorylation level in lung at 50 to 100 mg/kg, po administered for 30 days starting from day 1 post bleomycin treatment by immunohistochemistry staining based microscopic analysis; format: functional, organism-based; conditions: dose 50-100 mg/kg, time 30.0 day
# Method in brief: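 Male C57BL/6 mice, 8 weeks, got intratracheal bleomycin 3 U/kg in 0.075 mL saline, then daily oral dosing days 1–30. Left lungs were formalin-fixed (10%, 24 h) and paraffin-embedded; 5 µm sections were incubated with antibody at 4 °C overnight for immunohistochemistry of phospho-Smad3 and imaged by microscopy.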
# [28] = tested on: Mus musculus; experiment: Anti-fibrotic activity in C57BL/6 mouse model of bleomycin-induced lung fibrosis assessed as protection of alveolar tissue structure at 100 mg/kg, po administered for […] starting from day 8 post bleomycin treatment by hematoxylin and eosin staining based microscopic analysis; format: functional, organism-based; conditions: time 14.0 day; method in brief: as §6
# [29] = tested on: NRK-49F; experiment: Inhibition of TGF-beta-induced collagen accumulation in rat NRK-49F cells incubated for 2 days by PSR staining based microscopic analysis; format: functional, cell-based; conditions: 48 h
# Chain of Mothers against decapentaplegic homolog 2 (Rattus norvegicus) (O70436 whole entry): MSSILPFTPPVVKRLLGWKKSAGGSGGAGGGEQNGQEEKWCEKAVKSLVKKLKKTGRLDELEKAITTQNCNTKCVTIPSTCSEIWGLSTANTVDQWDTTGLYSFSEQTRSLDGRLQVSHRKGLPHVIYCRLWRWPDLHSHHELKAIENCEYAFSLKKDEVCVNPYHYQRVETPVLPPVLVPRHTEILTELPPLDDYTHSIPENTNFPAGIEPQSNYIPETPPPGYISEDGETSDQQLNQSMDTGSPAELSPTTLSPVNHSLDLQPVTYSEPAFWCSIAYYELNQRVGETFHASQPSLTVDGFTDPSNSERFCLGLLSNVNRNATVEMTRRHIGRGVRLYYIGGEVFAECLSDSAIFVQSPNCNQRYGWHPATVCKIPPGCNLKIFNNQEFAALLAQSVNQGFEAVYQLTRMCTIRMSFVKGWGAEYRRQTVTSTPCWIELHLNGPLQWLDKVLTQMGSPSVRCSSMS
# Chain of Mitogen-activated protein kinase 1 and 3 (ERK2 and ERK1) (Rattus norvegicus) (P21708 whole entry, looked up): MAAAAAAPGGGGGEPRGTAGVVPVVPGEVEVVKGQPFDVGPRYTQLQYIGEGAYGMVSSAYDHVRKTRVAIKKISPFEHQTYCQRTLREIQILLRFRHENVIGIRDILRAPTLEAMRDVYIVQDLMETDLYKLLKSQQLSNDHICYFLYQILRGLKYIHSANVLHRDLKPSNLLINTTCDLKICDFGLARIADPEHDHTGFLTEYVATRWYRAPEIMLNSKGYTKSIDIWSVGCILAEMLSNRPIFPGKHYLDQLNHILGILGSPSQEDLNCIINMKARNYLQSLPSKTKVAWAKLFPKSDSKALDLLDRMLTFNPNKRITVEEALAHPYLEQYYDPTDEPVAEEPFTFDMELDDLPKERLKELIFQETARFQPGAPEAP
# Chain of Mitogen-activated protein kinase 1 and 3 (ERK2 and ERK1) (Rattus norvegicus) (P63086 whole entry, looked up): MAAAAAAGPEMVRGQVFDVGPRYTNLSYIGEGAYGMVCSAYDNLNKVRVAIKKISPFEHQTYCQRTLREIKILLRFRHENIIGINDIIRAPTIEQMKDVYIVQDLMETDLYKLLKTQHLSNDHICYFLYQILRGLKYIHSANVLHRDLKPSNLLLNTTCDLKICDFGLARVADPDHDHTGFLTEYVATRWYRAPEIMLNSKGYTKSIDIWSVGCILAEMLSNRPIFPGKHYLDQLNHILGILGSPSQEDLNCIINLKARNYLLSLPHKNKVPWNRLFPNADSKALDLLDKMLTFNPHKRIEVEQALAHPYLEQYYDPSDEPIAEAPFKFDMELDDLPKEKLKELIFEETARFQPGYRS
# Chain of Mothers against decapentaplegic homolog 3 (Rattus norvegicus) (P84025 whole entry, looked up): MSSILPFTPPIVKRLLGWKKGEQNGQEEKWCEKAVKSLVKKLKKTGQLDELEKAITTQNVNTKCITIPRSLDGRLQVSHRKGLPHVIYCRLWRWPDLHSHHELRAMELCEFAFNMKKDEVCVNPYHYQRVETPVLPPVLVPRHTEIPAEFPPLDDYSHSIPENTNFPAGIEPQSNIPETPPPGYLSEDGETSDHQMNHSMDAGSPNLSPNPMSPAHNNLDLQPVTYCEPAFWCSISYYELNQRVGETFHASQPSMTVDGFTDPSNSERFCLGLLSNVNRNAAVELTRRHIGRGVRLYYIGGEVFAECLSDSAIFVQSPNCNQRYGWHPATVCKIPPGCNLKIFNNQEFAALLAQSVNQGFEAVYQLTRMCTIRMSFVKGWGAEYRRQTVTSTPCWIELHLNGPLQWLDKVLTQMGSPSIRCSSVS
smiles,measurement,setting,value
O=C(CN1CCN(C(=O)C2CC2)CC1)Nc1ccc(Oc2cc(=O)[nH]c3ccccc23)c(F)c1,Activity,[1],Non-Toxic
same,inhibition,[2],Active
same,Activity,[3],Active
same,inhibition,[4],Active
same,Activity,[5],Active
same,Activity,[6],Non-Toxic
same,half-life,[7],3.5 h
same,bioavailability,[8],41.5%
same,Activity,[9],Active
same,Activity,[10],Non-Toxic
same,half-life,[11],4.39 h
same,Activity,[12],Non-Toxic
same,Activity,[13],Active
same,inhibition at 10 µM,[14],87.5%
same,inhibition,[15],Dose-dependent effect
same,"viability at 72 h, 10 µM",[16],97.5%
same,AUC(0-t),[17],13100 ng·h/mL
same,Tmax,[18],4.33 h
same,AUC(0-t),[19],5460 ng·h/mL
same,Tmax,[20],4.8 min
same,inhibition,[21],Active
same,Activity,[22],Active
same,inhibition,[23],Active
same,inhibition,[24],Dose-dependent effect
same,inhibition,[25],Active
same,Activity,[26],Active
same,Activity,[27],Active
same,Activity,[28],Active
O=C(CN1CCCCC1)Nc1ccc(Oc2cc(=O)[nH]c3ccccc23)cc1,inhibition at 10 µM,[14],27.4%
same,"viability at 72 h, 10 µM",[16],78.5%
CC(C)(C)OC(=O)N1CCN(CC(=O)Nc2ccc(Oc3cc(=O)[nH]c4ccccc34)c(F)c2)CC1,inhibition,[4],Active
same,IC50,[29],6.12 µM
same,inhibition at 10 µM,[14],89.1%
same,"viability at 72 h, 10 µM",[16],86.2%
CN(C)C1CCN(CC(=O)Nc2ccc(Oc3cc(=O)[nH]c4ccccc34)cc2)CC1,inhibition at 10 µM,[14],43.9%
same,"viability at 72 h, 10 µM",[16],81.2%
O=C(CN1CCNCC1)Nc1ccc(Oc2cc(=O)[nH]c3ccccc23)cc1,inhibition at 10 µM,[14],58.1%
same,"viability at 72 h, 10 µM",[16],95.1%
